Drawing on ChEMBL document CHEMBL1138852, “Arylpiperazinylalkylpyridazinones and analogues as potent and orally active antinociceptive agents: synthesis and studies on mechanism of action” (J Med Chem, 2006), this text covers Activity, Ki and IC50 for 30 compounds.

Assay [1] concerns Mus musculus. The assay can be described thus: Antinociceptive activity in Swiss Albino mouse at 20 mg/kg, po by hot plate assay measured as licking latency. Type of assay: functional. Set-up: unit: s. Put shortly: (§1)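 Oral dosing in saline or 1% CMC. Mice placed on a surface held at 52.5 ± 0.1 °C; paw-licking latency (s) timed before treatment and at intervals up to 60 min afterwards. Mice with pretest latency below 12 or above 18 s were excluded. Cutoff 45 s.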

In assay [2] the test system is Mus musculus. The assay is described as follows: Antinociceptive activity in Swiss Albino mouse at 20 mg/kg, po by writhing test measured as number of writhes. Type of assay: functional. Put shortly: (§2)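 Drugs dosed orally 30 min before test, in saline or 1% CMC suspension; yohimbine arm included. 0.6% acetic acid (10 mL/kg) injected i.p., and abdominal constrictions counted for 10 min from 5 min after injection. Values are means of at least two experiments, compared with CMC-treated mice.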

For assay [3], the system named is Mus musculus. The assay can be described thus: Antinociceptive activity in Swiss Albino mouse at 5 mg/kg, po by writhing test measured as number of writhes. It is filed as functional. Put shortly: as §2
Assay [4] concerns Mus musculus. The assay can be described thus: Antinociceptive activity in Swiss Albino mouse at 20 mg/kg, po by writhing test measured as number of writhes in presence of yohimbine. It is filed as functional. The procedure, abridged: as §2
Assay [5] has as its system Mus musculus. The assay is described as follows: Antinociceptive activity in Swiss Albino mouse at 1 mg/kg, sc by abdominal constriction assay. It is filed as functional, Abdomen. The conditions noted are these: route subcutaneous. The procedure, abridged: (§3)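 Acetic acid writhing in mice: 0.6% acetic acid at 10 mL/kg i.p., with stretching movements counted over 10 min starting 5 min after injection. Compound A 1 mg/kg s.c. or antagonists i.p. Drugs in 0.9% saline or dispersed in 1% carboxymethylcellulose. Groups of 10-15 mice, compared against saline/CMC controls.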

Assay [6] has as its target T1, Alpha-2A adrenergic receptor (Rattus norvegicus, UniProt P22909).
T1 sequence (P22909 whole entry): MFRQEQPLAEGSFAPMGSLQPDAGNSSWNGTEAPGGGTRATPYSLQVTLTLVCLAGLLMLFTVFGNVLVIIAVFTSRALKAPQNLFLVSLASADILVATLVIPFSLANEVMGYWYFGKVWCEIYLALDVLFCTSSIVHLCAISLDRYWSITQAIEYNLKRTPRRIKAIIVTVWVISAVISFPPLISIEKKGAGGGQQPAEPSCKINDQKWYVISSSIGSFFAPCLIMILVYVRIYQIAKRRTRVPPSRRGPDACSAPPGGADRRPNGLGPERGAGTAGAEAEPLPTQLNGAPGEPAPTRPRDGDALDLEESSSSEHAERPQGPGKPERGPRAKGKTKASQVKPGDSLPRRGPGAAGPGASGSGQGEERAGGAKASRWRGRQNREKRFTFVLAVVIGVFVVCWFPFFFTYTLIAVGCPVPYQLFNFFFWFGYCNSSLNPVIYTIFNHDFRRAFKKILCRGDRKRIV
The assay is described as follows: Binding affinity to adrenergic alpha-2A receptor in Sprague-Dawley rat cortical membranes.

The species entered for assay [7] is Mus musculus. The assay is described as follows: Impairment in mouse rotarod test. Type of assay: functional, organism-based.
Assay [8] relates to Cerebral cortex. The assay is described as follows: Increase in noradrenaline release in Sprague-Dawley rat cortical membranes. Type of assay: functional.
Assay [9] concerns the target Norepinephrine transporter (Rattus norvegicus, UniProt Q9WTR4). The assay is described as follows: Inhibition of [3H]noradrenaline uptake in Sprague-Dawley rat brain synaptosomes. Type of assay: functional, subcellular. The procedure, abridged:
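Rat frontal cortex synaptosomes prepared on a sucrose gradient and resuspended in Krebs-type buffer, pH 7.4, with 0.01 mM pargyline. Preincubated 5 min at 37 °C with or without drug, then [3H]-NE added for 6 min. Samples filtered and counted. Active uptake taken as accumulation at 37 °C minus accumulation at 0 °C.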

Assay [10] relates to Mus musculus. The assay is described as follows: Antinociceptive activity in Swiss Albino mouse at 10 mg/kg, po by writhing test measured as number of writhes. It is filed as functional. The procedure, abridged:
as §2

In assay [11] the test system is Mus musculus. The assay can be described thus: Antinociceptive activity in Swiss Albino mouse at 30 mg/kg, po by writhing test measured as number of writhes. Type of assay: functional. Put shortly: as §2
Assay [12] deals with Mus musculus. The assay is described as follows: Antinociceptive activity in Swiss Albino mouse at 30 mg/kg, po by hot plate assay measured as licking latency. Type of assay: functional. Put shortly:
as §1

Assay [13] deals with Mus musculus. The assay can be described thus: Antinociceptive activity in Swiss Albino mouse at 1 mg/kg, ip by abdominal constriction assay. It is filed as functional, Abdomen. The following applies: route intraperitoneal. Put shortly:
as §3

Assay [14] has as its system Mus musculus. The assay can be described thus: Antagonist effect on compound A-induced antinociception in Swiss Albino mouse at 1 mg/kg, ip. It is filed as functional. The conditions noted are these: route intraperitoneal. Put shortly:
(§4)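 Mice given antagonist i.p. (yohimbine 3 mg/kg, BRL-44408 1 mg/kg, ARC-239 10 mg/kg) plus compound A 1 mg/kg s.c., or antagonist plus vehicle. Abdominal constriction test: 0.6% acetic acid (10 mL/kg) i.p., stretching movements counted for 10 min beginning 5 min after injection. Groups of 10-15 mice, compared with saline/CMC controls.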

The test system of assay [15] is Mus musculus. The assay is described as follows: Antinociceptive activity in Swiss Albino mouse at 3 mg/kg, po by writhing test measured as number of writhes in presence of yohimbine. Type of assay: functional.
Assay [16] deals with Mus musculus. The assay can be described thus: Antinociceptive activity in Swiss Albino mouse at 3 mg/kg, ip by abdominal constriction assay. Type of assay: functional, Abdomen. The conditions noted are these: route intraperitoneal. The procedure, abridged: as §3
Assay [17] has as its system Mus musculus. The assay is described as follows: Antagonist effect on compound A-induced antinociception in Swiss Albino mouse at 3 mg/kg, ip. Type of assay: functional. The following applies: route intraperitoneal. The procedure, abridged:
as §4

The subject of assay [18] is Mus musculus. The assay is described as follows: Antinociceptive activity in Swiss Albino mouse at 3 mg/kg, po by hot plate assay measured as licking latency. Type of assay: functional. The procedure, abridged: as §1
Assay [19] deals with Mus musculus. The assay is described as follows: Antagonist effect on compound A-induced antinociception in Swiss Albino mouse at 10 mg/kg, ip. The conditions noted are these: route intraperitoneal. It is filed as functional. The procedure, abridged:
as §4

SMILES strings stand for the structures. Where “and” joins values, the source holds several entries; their conditions need not be identical. Identical values can stand only once. Calls of active or inactive are those of the source. Where only a bound is given, the exact number is not on record here.

Norepinephrine transporter, sequence (Q9WTR4 whole entry): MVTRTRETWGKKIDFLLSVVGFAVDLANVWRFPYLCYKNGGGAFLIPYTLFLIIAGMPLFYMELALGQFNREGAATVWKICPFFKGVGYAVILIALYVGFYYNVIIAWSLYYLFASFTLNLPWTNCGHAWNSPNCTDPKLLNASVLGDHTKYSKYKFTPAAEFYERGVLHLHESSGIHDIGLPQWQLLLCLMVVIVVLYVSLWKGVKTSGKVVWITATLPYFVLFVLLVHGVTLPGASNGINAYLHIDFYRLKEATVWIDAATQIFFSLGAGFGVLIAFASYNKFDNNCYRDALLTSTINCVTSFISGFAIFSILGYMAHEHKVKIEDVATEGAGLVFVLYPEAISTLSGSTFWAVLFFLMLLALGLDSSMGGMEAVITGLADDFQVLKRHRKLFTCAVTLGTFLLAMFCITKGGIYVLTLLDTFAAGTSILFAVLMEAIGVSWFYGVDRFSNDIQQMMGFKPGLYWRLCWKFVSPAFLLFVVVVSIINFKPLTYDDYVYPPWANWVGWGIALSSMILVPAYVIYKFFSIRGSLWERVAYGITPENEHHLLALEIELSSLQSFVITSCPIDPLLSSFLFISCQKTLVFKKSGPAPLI

Consider `O=C1c2ccccc2C(=O)N1CCCN1CCN(c2cccc(Cl)c2)CC1`, for which the Activity in assay [1] is 16.2; in assay [2], 34.9.

As to `Cc1noc2c(-c3ccccc3[N+](=O)[O-])nn(CCCN3CCN(c4cccc(Cl)c4)CC3)c(=O)c12`, the Activity in assay [2] turned out to be 31.7.

`Cc1noc2cnn(CCCCN3CCN(c4cccc(Cl)c4)CC3)c(=O)c12` yielded an Activity in [3] of 27.2.

`O=c1c2ccccc2cnn1CCCN1CCN(c2ccc(Cl)cc2)CC1` had an Activity in assay [2] of 23.9.

For the compound `O=c1c2ccccc2cnn1CCCN1CCN(c2cccc(Cl)c2)CC1`, the Activity is 28 and 83% in [1] (20 mg/kg); 8.2 in [2]; 31.8 in assay [4].

For the compound `CCOC(=O)CCn1nc(-c2ccccc2)c2onc(C)c2c1=O`, the Activity in [1] is 17.4; in [2] it was 32.7.

As to `Cc1noc2c(-c3ccccc3)nn(CCCN3CCN(c4cccc(Cl)c4)CC3)c(=O)c12`, the Activity in assay [5] is 11.6; in [8], “Dose-dependent effect”. For the same compound, the Ki in assay [6] is above 1000 nM. In addition, the result in [7] was inactive. In assay [9], this compound gave an IC50 of 130 nM.

Consider `O=c1c2ccccc2cnn1CCCCN1CCN(c2cccc(Cl)c2)CC1`, for which the Activity in assay [2] stood at 28.5.

With `N#Cc1cccc(N2CCN(CCCn3ncc4ccccc4c3=O)CC2)c1`, the Activity in [10] is reported as 17.2.

As for `Cc1noc2c(-c3ccccc3)nn(CCCN3CCN(c4ccccn4)CC3)c(=O)c12`, the Activity in [11] turned out to be 30.2; in assay [12], 15.1.

In [2], `Cc1noc2c(-c3ccc([N+](=O)[O-])cc3)nn(CCCN3CCN(c4cccc(Cl)c4)CC3)c(=O)c12` showed an Activity of 26.8.

For `Cc1noc2cnn(CCCN3CCN(c4cccc(Cl)c4)CC3)c(=O)c12`, the Activity in assay [1] came out at 27.7; in assay [2], 11.9; in assay [4] it was 27.4.

On to `Cc1noc2c(-c3ccccc3)nn(CCCN3CCN(c4ccc(F)cc4)CC3)c(=O)c12`, for which the results for the Activity in [11] and in assay [12] were 39.2 and 17.6, respectively.

Consider `Cc1noc2c(-c3ccccc3N)nn(CCCN3CCN(c4cccc(Cl)c4)CC3)c(=O)c12`, for which the Activity in assay [1] is on record as 16.5; in [2] it was 28.

In the case of `CC1c2ccccc2CN1CC1=NCCN1` (centres undefined), the values for the Activity in assay [13] and in assay [14] were 32.9 and 33.4, respectively.

Regarding `Cc1noc2c(-c3ccccc3)nn(CCN3CCN(c4cccc(Cl)c4)CC3)c(=O)c12`, the results for the Activity in assay [1], in assay [2] and in assay [4] were 15.4, 23.6 and 37.2, respectively.

For the compound `COC(=O)[C@@H]1[C@H]2C[C@H]3c4[nH]c5ccccc5c4CCN3C[C@@H]2CC[C@@H]1O` [YOHIMBINE], the Activity in [15] came to 35.9; in assay [16] it was 28.5; in assay [17], 27.8; in [18], 15.8.

In the case of `Cc1noc2c(-c3ccccc3)nn(CCC(=O)N3CCN(c4ccc(Cl)cc4)CC3)c(=O)c12`, the Activity in assay [1] worked out at 17.2; in assay [2], 23.5; in assay [4] it was 45.4.

In turn, `CC(CN1CCN(c2cccc(Cl)c2)CC1)Cn1ncc2ccccc2c1=O` (centres undefined) had an Activity in [2] of 36.7.

Compound `Cc1onc2c(=O)n(CCCN3CCN(c4cccc(Cl)c4)CC3)nc(-c3cccs3)c12` showed an Activity in assay [2] of 16.2.

As for `O=C1c2ccccc2C(=O)N1CCCN1CCN(c2ccc(F)cc2)CC1`, the Activity in [1] is listed as 36.5; in assay [2] it was 19.4.

As to `COc1ccccc1N1CCN(CCN2C(=O)c3ccccc3C(C)(C)C2=O)CC1`, the Activity in assay [19] is 9.6.

`Cc1noc2c(-c3ccccc3)nnc(SCCCN3CCN(c4ccc(F)cc4)CC3)c12` returned an Activity in assay [2] of 28.6.

With `Cc1cc(C)c2c(-c3ccccc3)nn(CCCN3CCN(c4cccc(Cl)c4)CC3)c(=O)c2n1`, the Activity in [2] stood at 18.

With `Cc1nn(CCCN2CCN(c3cccc(Cl)c3)CC2)c(=O)c2nn(-c3ccccc3)c(C)c12`, in [2], the Activity is 10.3.

Take `Cc1noc2c(-c3ccccc3)nn(CCC(=O)N3CCN(c4cccc(Cl)c4)CC3)c(=O)c12`: the figures for the Activity in [2] and in assay [4] were 22.1 and 41.3, respectively.

The compound `Cc1noc2c(-c3ccccc3)nn(CCCCN3CCN(c4cccc(Cl)c4)CC3)c(=O)c12` yielded an Activity in assay [2] of 30.6.

In assay [2], `Cc1noc2c(-c3ccccc3)nn(CCCN3CCN(c4ccc(Cl)cc4)CC3)c(=O)c12` registered an Activity of 27.1.

`Cc1noc2c(-c3ccccc3)nn(CC(C)CN3CCN(c4cccc(Cl)c4)CC3)c(=O)c12` (centres undefined): the Activity in [2] came out at 35.5.

With `O=C1c2ccccc2C(=O)N1CCN1CCN(c2ccc(F)cc2)CC1`, the values for the Activity in assay [2] and in [4] were 22.6 and 37.9, respectively.
